# Source: PubChem BioAssay
# Lung fibro prol: blocks proliferation of human lung fibroblasts; LL 47 human lung fibroblast viability, ATP luminescence; hits give low values; viability, % at 10 µM; 1.1% of 85,000 active; AID 719;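 active = viability at or below 50% in the single dose screen; inactive = viability above 50%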;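 also: compound exposure lasted 72 h before the ATP readout; 100% = median luminescence of untreated cell-only wells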
#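 material = human LL 47 lung fibroblast cells | dosing = compounds added from tenfold dosing solution, 0.1% DMSO final | timing = overnight cell rest, 72 h compound treatment at 37 °C | measured by = CellTiter-Glo luminescence measuring cellular ATP | evaluation = % viability versus median cells-only luminescence | control set = cell-only wells, no compound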
# H69AR inhibit: blocks growth of human H69AR lung tumor cells; H69AR lung tumor viability, ATP luminescence, 72 h; hits give low values; viability, % at 10 µM; 6% of 85,000 active;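 active = viability at or below 40%; inactive = viability above 40%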;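 also: multidrug resistant small cell line overexpressing MRP-1 efflux transporter; 100% = mean luminescence of untreated control wells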
# bCat KO growth: beta-catenin-lacking colon tumor cell growth suppression | viability, % at 10 µM | HCT116 beta-catenin knockout viability, CellTiter-Glo, 60 h; hits give low values | AID 818 | 1.5% of 140,000 active;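 active = viability at or under a set limit, the compound median less 4 SD, cut at about 6% in these data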;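 also: 0% = Hyamine 1622 control at 20 µM and 100% = untreated cell control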
# PTEN del growth: PTEN-deleted cell growth suppression; HCT116 PTEN-null viability, CellTiter-Glo, 60 h; hits give low values; viability, % at 10 µM; 1.2% of 140,000 active;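 active = viability at or below a set limit, 4 SD under the median of all tested compounds, cut at about 3.7% in these data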;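 also: PTEN knockout HCT116 line with beta catenin targeted HCT116 as companion control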
# HUVEC prolif 384: human endothelial cell proliferation inhibition | HUVEC proliferation, CellTiter-Glo luminescence, 72 h; hits give low values | viability, % at 10 µM (by protocol) | 1.1% of 86,000 active | AID 648;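 active = viability at or below 30%; inactive = viability above 30%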;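 also: 100% = median luminescence of DMSO-only cell control wells on each plate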
# Active calls of the source: *; . = no result shown. Only a selection was taken, and hits are over-represented in it overall.
SMILES,Lung fibro prol,H69AR inhibit,bCat KO growth,PTEN del growth,HUVEC prolif 384
COc1ccc(NC(=O)Cn2nnc(-c3ccccc3NC(=O)c3ccco3)n2)cc1,47.6*,4.3*,14.7,11.7,21.4*
COc1cccc2c(C)nc(Nc3nc(CSc4nnc(C)s4)cc(=O)[nH]3)nc12,.,59.7,69.2,71.2,45.8
CCOC(=O)Nc1c(C(=O)OC)[nH]c2cc(OC)ccc12,88.2,17.6*,.,.,71.5
CCc1nc(SCC(=O)NCc2ccco2)c2c3c(sc2n1)CCCC3,105.8,57.2,85.8,77.6,55.1
CCOC(=O)N1CCN(CCC(=O)Nc2cc([N+](=O)[O-])ccc2OC)CC1,.,.,84.2,103.9,.
COc1ccccc1CNC(=O)C1CCN(Cc2nc(-c3cccc(Cl)c3)oc2C)CC1,88.9,39.5*,22.4,23.8,55.6
O=C(NCC(c1cccs1)N1CCOCC1)c1ccc(Br)o1 (stereo not drawn),63.8,22.6*,14.9,18.7,85.2
CCOC(=O)c1ccc(Nc2ncnc3ccc(C)cc23)cc1,115.3,84.5,90.0,89.3,60.7
COc1ccc2c(=O)c3c(=O)n(Cc4ccco4)c(-c4cc(OC)c(OC)c(OC)c4)nc3oc2c1,77.7,13.2*,54.4,49.1,69.6
Cc1sc2nc(SCC(=O)N3CCCCC3)[nH]c(=O)c2c1C,101.6,77.2,86.9,87.5,83.8
CCOC(=O)c1nnn(CC(=O)N2N=C(c3ccc(Cl)cc3)CC2c2ccccc2)c1C(=O)OCC (stereo not drawn),67.8,19.0*,67.2,72.1,74.8
COc1ccc(C2c3c(ncn(Cc4ccco4)c3=N)Oc3ccc4ccccc4c32)cc1 (stereo not drawn),.,.,2.2*,1.6*,.
COc1ccc(CCNC(=O)c2ccc3nc(-c4ccco4)c(-c4ccco4)nc3c2)cc1OC,101.7,17.9*,63.6,56.3,47.5
CC(=O)c1ccc(NC(=S)N(C)C2CCN(C)CC2)cc1,.,.,96.8,95.7,.
O=C(NCc1cccs1)c1nc2c(nnn2Cc2ccccc2Cl)c(=O)[nH]1,34.8*,44.6,86.6,98.0,24.1*
CCn1c(SCC(=O)Nc2sc3c(c2C#N)CCCC3)nnc1-c1ccncc1,97.0,0.9*,97.3,93.5,99.2
Cc1ccc(C)c(S(=O)(=O)NCc2ccc(C(=O)N3CCCCCC3)cc2)c1,.,.,94.7,89.8,.
Fc1cccc(Cl)c1Cn1nnc(-c2ccc3c(c2)OCO3)n1,97.9,84.9,73.7,84.3,95.3
O=C(c1cc(-c2ccncc2)nc2ccccc12)N1CCN(S(=O)(=O)/C=C/c2ccccc2)CC1,95.8,42.6,68.5,66.9,86.6
CCCCOC(=O)Cn1c(=N)n(CCN2CCOCC2)c2ccccc21,105.0,95.2,.,.,101.2
CC(C)(C)Nc1nc(NN)nc(NC(C)(C)C)n1,.,.,83.4,76.3,.
CC(C)(C)NS(=O)(=O)c1ccc(NC(=O)C(Sc2ccccc2)c2ccccc2)cc1 (stereo not drawn),.,.,1.6*,1.6*,.
Cc1cc(N2CCCC2)nc(SCC(=O)c2ccccc2)n1,96.3,74.5,88.6,87.3,100.6
CCOC(=O)c1c(NC(=O)CSc2n[nH]c(CNc3ccccc3)n2)sc(C)c1C,73.6,31.4*,23.8,14.3,45.8
C=C(C)CSc1nc2nc(C)c(Br)cc2[nH]1,107.4,95.9,95.6,101.4,99.5
SMILES,Lung fibro prol,H69AR inhibit,bCat KO growth,PTEN del growth,HUVEC prolif 384
O=C(NCC1CCCO1)C1CCN(S(=O)(=O)N2CCCC2)CC1 (stereo not drawn),.,101.2,101.5,95.5,84.4
Cc1nn(Cc2ccc(F)cc2)c(Cl)c1/C=N/NC(=O)c1cccnc1,.,.,98.8,99.2,.
O=C(NCc1cccnc1)NC1(C(F)(F)F)Oc2ccccc2O1,87.6,27.6*,72.5,69.3,69.0
COc1ccc2cc(/C=N/NC(=O)CN(c3ccccc3C)S(=O)(=O)c3ccccc3)c(Cl)nc2c1,.,.,57.8,40.2,.
CCOC(=O)c1c(C)[nH]c(C(=O)CSc2nccc(C)n2)c1C,.,.,92.5,101.2,.
CCOC(=O)c1c(NC(=O)c2ccco2)n(C2CCCCC2)c2nc3ccccc3nc12,105.1,36.0*,71.2,65.1,96.2
O=C(Nc1cccc(-c2nc3ccccc3[nH]2)c1)c1ccco1,95.5,34.1*,96.4,83.7,76.7
Cc1ccc(S(=O)(=O)N2CCN(Cc3nc4ccccc4[nH]3)CC2)cc1C,91.7,35.0*,82.8,91.0,101.0
O=C(CCCC(=O)OCC(Cl)=C(Cl)Cl)Nc1ccccc1,.,.,91.8,93.9,.
c1ccc(-c2nnc3sc(-c4csc5c4CCCC5)nn23)cc1,99.5,30.7*,62.2,60.4,76.1
CC(=O)c1cn(CCC(C)C)c(=O)[nH]c1=O,.,.,100.5,99.2,.
CCCCn1c(/N=C/c2c[nH]c3ccccc23)nc2ccccc21,83.4,1.9*,31.8,48.5,60.4
Cc1cccc(-n2c(N)c(C(=O)NCCN3CCOCC3)c3nc4ccccc4nc32)c1,100.4,32.4*,81.9,77.8,81.0
CCOC(=O)N1CCC(NC(=O)c2cnn3c(C(F)(F)F)cc(-c4cccc(OC)c4)nc23)CC1,27.1*,97.7,.,.,48.3
O=C1c2cccc3c([N+](=O)[O-])ccc(c23)C(=O)N1c1ccc(Cl)cn1,.,.,1.8*,1.6*,.
CCOC(=O)N1CCN(c2c(NCc3ccc(Cl)cc3)c(=O)c2=O)CC1,52.3,41.1,13.7,15.9,51.9
Cc1cc(C)c2nc(N3CCC(C(=O)NCCCN4CCCCC4)CC3)sc2c1,2.7*,58.0,3.1*,2.3*,4.0*
O=C(CNS(=O)(=O)c1c(Cl)cccc1Cl)OCc1csc(-c2ccccc2)n1,.,.,94.3,96.2,.
N#Cc1cc2c(nc1SCC(=O)Nc1sc3c(c1C#N)CCC3)CCCC2,83.9,7.2*,97.3,92.5,63.4
COc1ccc(N2CCN(c3oc(Cc4ccccc4)nc3C#N)CC2)cc1,95.7,35.4*,64.0,60.4,82.2
N#C/C(=C\c1cccc(Oc2ccc(C(F)(F)F)cc2[N+](=O)[O-])c1)c1nc2ccccc2[nH]1,.,.,84.7,88.4,.
CC1=C(C(=O)OC2CCCCCCC2)C(c2cc3c(cc2Br)OCO3)CC(=O)N1 (stereo not drawn),91.3,5.8*,46.8,26.9,5.0*
Cn1ccnc1SCC(=O)c1ccc(Br)cc1,95.9,28.7*,81.0,72.8,87.8
CC1CCc2c(sc3nc(CN4CCN(S(=O)(=O)c5ccccc5[N+](=O)[O-])CC4)[nH]c(=O)c23)C1 (stereo not drawn),.,.,74.5,84.6,.
CC(=O)N1CCCc2cc(S(=O)(=O)N(CC(C)C)CC(C)C)ccc21,96.3,82.9,91.5,82.8,95.0
CCCCNC(=O)CSc1nnc(-c2c[nH]c3ccccc23)n1CC1CCCO1 (stereo not drawn),.,.,95.9,91.5,.
CCOc1ccc(-c2c(C(=O)N/N=C/c3ccc(OC)cc3)nnn2-c2nonc2N)cc1,.,.,87.9,85.4,.
COc1ccc(C2=CC(c3sccc3C)n3nnnc3N2)cc1 (stereo not drawn),93.7,40.0,75.5,84.0,91.0
COc1cc(OC)c(C2=NOC(C(=O)Nc3cc(C)nn3-c3ccccc3)C2)cc1Cl (stereo not drawn),104.3,73.8,89.7,84.9,103.0
